From PubChem BioAssay
The source made the active and inactive calls.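 Rule for the calls, unless noted: active = viability at or under a set limit in both replicates, limit being median viability minus 3 SD (cut at about 48% in these data, passing the limit was not always enough); inconclusive = at or under the limit in just one replicate; inactive = at or above the limit in both replicates.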

How the values were obtained:
[1] = Her2 expression decrease, cell viability multiplex – SKBR3 breast tumor cells, AlphaScreen, ATP viability, primary screen (AID 461;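 active = Her2 level under about 52% in both replicate screens, with viability over 70% of control, limit read from the data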;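 for Her2 level: lower value means less Her2 protein in the cells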;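 for viability: percent of carrier control wells set as 100% viability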); conditions: SKBR3 Her2 protein level, 18-24 h, measured here: SKBR3 viability, ATP luminescence, at 10 µM
[2] = target: Receptor tyrosine-protein kinase erbB-2 (Homo sapiens) (UniProt P04626); assay: as above; conditions: 18-24 h, at 10 µM, stronger effect = lower value
[3] = reduced viability of SK-BR-3 breast cancer cells – cell-based, 24 h, human, pilot screen (AID 572;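 active = viability at or below 10% of carrier control in both of two separate runs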;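 note: compound exposure lasted between 18 and 24 h rather than exactly 24 h; 100% = carrier-treated control wells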); conditions: SK-BR-3 viability, CellTiter-Glo luminescence, at 10 µM, stronger effect = lower value
[4] = HUVEC growth inhibition – cell-based, human, primary screen (AID 575;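 active = viability at or below 30% in both replicate assays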;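 note: 100% = median of untreated cell wells with 0.1% DMSO on each plate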); conditions: HUVEC proliferation, CellTiter-Glo luminescence, 72 h; at 10 µM; stronger effect = lower value
Outline: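 Assay system: primary human umbilical vein endothelial cells / Buffer or medium: endothelial basal medium with 2% FBS plus growth supplements / Compound dosing: one dose, 10 µM final, 0.1% DMSO / Timing: 72 h treatment at 37 °C / Signal: CTG luminescence / Benchmarks: 32 DMSO-only cell-control wells (high), 32 MePR drug-control wells (low) per plate / Plate: collagen-coated 384-well format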

[5] = H69AR cell proliferation blockers – human, duplicate replicates, primary screen (AID 580); conditions: H69AR lung tumor cells viability, ATP luminescence, 72 h; at 10 µM; stronger effect = lower value;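 note: 100% = mean luminescence of untreated wells and 0% = no signal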
[6] = MRP1 drug-resistance reversers in H69AR cells – cell-based, doxorubicin co-treatment, pilot screen (AID 601;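 active = viability loss from added drug above about 55%, and viability with drug at most 40%, in both replicates, limit read from the data, passing the limit was not always enough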); conditions: CellTiter-Glo, 72 h, at 10 µM; for differential viability (reversal): stronger effect = higher value
[7] = yeast transport mutant growth inhibition pilot in 384-well plates, post-Golgi transport modulator project (AID 636; in the data active = inhibition above about 31%); conditions: absorbance 615 nm, about 18 h, stronger effect = higher value
[8] = growth suppression of yeast trafficking mutant, preliminary HTS, modulators of trafficking downstream of Golgi apparatus project, 1536-format plate, OD 615 nm (AID 637; in the data active = inhibition above about 30%); conditions: yeast transport mutant growth, absorbance 615 nm, 18 h; stronger effect = higher value
[9] = H69AR cells + 2 uM doxorubicin, measured here: viability with 2 uM doxorubicin, stronger effect = lower value
[10] = H69AR cells, compound alone cytotoxicity

Sequence of Receptor tyrosine-protein kinase erbB-2 (Homo sapiens) (P04626 whole entry, looked up): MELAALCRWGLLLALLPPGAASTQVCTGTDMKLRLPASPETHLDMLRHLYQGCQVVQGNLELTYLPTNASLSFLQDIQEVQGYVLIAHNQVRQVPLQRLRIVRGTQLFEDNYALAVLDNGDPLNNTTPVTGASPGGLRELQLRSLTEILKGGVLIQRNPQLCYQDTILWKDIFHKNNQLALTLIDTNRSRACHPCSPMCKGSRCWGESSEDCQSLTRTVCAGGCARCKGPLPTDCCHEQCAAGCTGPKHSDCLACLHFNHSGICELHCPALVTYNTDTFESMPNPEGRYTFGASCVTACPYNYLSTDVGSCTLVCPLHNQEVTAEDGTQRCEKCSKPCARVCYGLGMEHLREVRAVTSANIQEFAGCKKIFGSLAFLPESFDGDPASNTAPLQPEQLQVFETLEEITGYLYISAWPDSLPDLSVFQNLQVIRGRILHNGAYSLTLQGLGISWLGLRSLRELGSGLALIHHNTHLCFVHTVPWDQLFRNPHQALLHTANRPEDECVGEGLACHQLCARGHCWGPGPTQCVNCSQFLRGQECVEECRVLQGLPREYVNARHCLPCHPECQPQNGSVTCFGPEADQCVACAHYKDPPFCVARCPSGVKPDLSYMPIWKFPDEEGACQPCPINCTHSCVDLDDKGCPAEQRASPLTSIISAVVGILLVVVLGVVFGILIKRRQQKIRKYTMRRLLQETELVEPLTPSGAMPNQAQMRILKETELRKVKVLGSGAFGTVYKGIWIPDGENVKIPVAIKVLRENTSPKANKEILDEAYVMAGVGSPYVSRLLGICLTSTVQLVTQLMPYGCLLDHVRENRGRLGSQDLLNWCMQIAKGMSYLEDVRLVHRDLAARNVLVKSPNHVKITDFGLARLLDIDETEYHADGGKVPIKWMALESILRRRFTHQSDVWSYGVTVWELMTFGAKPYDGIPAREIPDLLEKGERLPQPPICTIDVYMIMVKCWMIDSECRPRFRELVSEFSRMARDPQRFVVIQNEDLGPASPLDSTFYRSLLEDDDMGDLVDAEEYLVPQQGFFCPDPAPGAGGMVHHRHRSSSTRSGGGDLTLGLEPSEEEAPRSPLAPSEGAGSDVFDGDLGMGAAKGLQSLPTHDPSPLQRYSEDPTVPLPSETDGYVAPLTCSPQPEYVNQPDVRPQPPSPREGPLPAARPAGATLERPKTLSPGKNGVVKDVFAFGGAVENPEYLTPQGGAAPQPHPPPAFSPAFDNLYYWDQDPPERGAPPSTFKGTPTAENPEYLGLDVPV

Structure (SMILES): COC(=O)CC1C(=O)NCCN1C(=O)NC1CCCCC1 (stereo not given)
- viability [1]: 94%
- Her2 level [2]: 114% (inactive)
- viability [3]: 94% (inactive)
- viability [4]: 104% (inactive)
- viability [5]: 98.8% (inactive)
- differential viability (reversal) ([6]; H69AR cells + 2 uM doxorubicin): 7.06% (inactive)
- viability [6, 9]: 91.7%
- viability [6, 10]: 98.8%
- inhibition [7]: -9.59% (inactive)
- inhibition [8]: -6.98% (inactive)

Structure (SMILES): CCCS(=O)(=O)N1CCN(C(=O)c2cccs2)CC1
- viability [1]: 99.5%
- Her2 level [2]: 99.5% (inactive)
- viability [3]: 99.5% (inactive)
- viability [4]: 110% (inactive)
- viability [5]: 99.9% (inactive)
- differential viability (reversal) ([6]; H69AR cells + 2 uM doxorubicin): -0.9% (inactive)
- viability [6, 9]: 101%
- viability [6, 10]: 99.9%
- inhibition [7]: -1.07% (inactive)
- inhibition [8]: 2.95% (inactive)

Structure (SMILES): CCN(CC)S(=O)(=O)c1ccc(S(=O)(=O)N(Cc2ccccn2)Cc2ccco2)cc1
- viability [1]: 94%
- Her2 level [2]: 94.5% (inactive)
- viability [3]: 94% (inactive)
- viability [4]: 90.6% (inactive)
- viability [5]: 91% (inactive)
- differential viability (reversal) ([6]; H69AR cells + 2 uM doxorubicin): -0.185% (inactive)
- viability [6, 9]: 91.2%
- viability [6, 10]: 91%
- inhibition [7]: -2.03% (inactive)
- inhibition [8]: 3.02% (inactive)

Structure (SMILES): COC(=O)c1cc(NC(=O)C2COc3ccccc3O2)cc(C(=O)OC)c1 (stereo not given)
- viability [1]: 106%
- Her2 level [2]: 86% (inactive)
- viability [3]: 106% (inactive)
- viability [4]: 91.1% (inactive)
- viability [5]: 84.2% (inactive)
- differential viability (reversal) ([6]; H69AR cells + 2 uM doxorubicin): 10.2% (inactive)
- viability [6, 9]: 74%
- viability [6, 10]: 84.2%
- inhibition [7]: -5.6% (inactive)
- inhibition [8]: 0.32% (inactive)

Structure (SMILES): CCOc1ccc(-n2cc(C(=O)N3CCN(C)CC3)c3cc(OC)c(OC)cc3c2=O)cc1
- viability [1]: 87%
- Her2 level [2]: 104% (inactive)
- viability [3]: 87% (inactive)
- viability [4]: 103% (inactive)
- viability [5]: 97.1% (inactive)
- differential viability (reversal) ([6]; H69AR cells + 2 uM doxorubicin): -12.4% (inactive)
- viability [6, 9]: 110%
- viability [6, 10]: 97.1%
- inhibition [7]: 1.62% (inactive)
- inhibition [8]: -0.16% (inactive)

Structure (SMILES): COC(=O)C1=C(C)Nc2nnnn2C1c1cccs1 (stereo not given)
- viability [1]: 95.5%
- Her2 level [2]: 101% (inactive)
- viability [3]: 95.5% (inactive)
- viability [4]: 104% (inactive)
- viability [5]: 96.9% (inactive)
- differential viability (reversal) ([6]; H69AR cells + 2 uM doxorubicin): 3.09% (inactive)
- viability [6, 9]: 93.8%
- viability [6, 10]: 96.9%
- inhibition [7]: 2.84% (inactive)
- inhibition [8]: 5.71% (inactive)

Structure (SMILES): O=C(CCN1C(=O)C2C3C=CC(C3)C2C1=O)Nc1c(F)cc(F)cc1Br (stereo not given)
- viability [1]: 99.5%
- Her2 level [2]: 91.5% (inactive)
- viability [3]: 99.5% (inactive)
- viability [4]: 90.2% (inactive)
- viability [5]: 103% (inactive)
- differential viability (reversal) ([6]; H69AR cells + 2 uM doxorubicin): 20.3% (inactive)
- viability [6, 9]: 82.6%
- viability [6, 10]: 103%
- inhibition [7]: 1.08% (inactive)
- inhibition [8]: -4.13% (inactive)

Structure (SMILES): CCOC(=O)c1ccc(NC(=O)c2ccc(NS(C)(=O)=O)cc2)cc1
- viability [1]: 97%
- Her2 level [2]: 83% (inactive)
- viability [3]: 97% (inactive)
- viability [4]: 92.1% (inactive)
- viability [5]: 82.9% (inactive)
- differential viability (reversal) ([6]; H69AR cells + 2 uM doxorubicin): 3.85% (inactive)
- viability [6, 9]: 79%
- viability [6, 10]: 82.9%
- inhibition [7]: -0.8% (inactive)
- inhibition [8]: -4.92% (inactive)

Structure (SMILES): Cc1cc2ncn(N)c2cc1C
- viability [1]: 99.5%
- Her2 level [2]: 84% (inactive)
- viability [3]: 99.5% (inactive)
- viability [4]: 101% (inactive)
- viability [5]: 98.8% (inactive)
- differential viability (reversal) ([6]; H69AR cells + 2 uM doxorubicin): 0.485% (inactive)
- viability [6, 9]: 98.3%
- viability [6, 10]: 98.8%
- inhibition [7]: -7.7% (inactive)
- inhibition [8]: 1.83% (inactive)

Structure (SMILES): CCOc1ccccc1N(CC(=O)NC1CCCC1)C(=O)CCCC(=O)Nc1ccccn1
- viability [1]: 91%
- Her2 level [2]: 93.5% (inactive)
- viability [3]: 91% (inactive)
- viability [4]: 106% (inactive)
- viability [5]: 112% (inactive)
- differential viability (reversal) ([6]; H69AR cells + 2 uM doxorubicin): 15.3% (inactive)
- viability [6, 9]: 96.3%
- viability [6, 10]: 112%
- inhibition [7]: -2.16% (inactive)
- inhibition [8]: 6.03% (inactive)
